According to ChEMBL document CHEMBL1629690, “Development of hexadecyloxypropyl tenofovir (CMX157) for treatment of infection caused by wild-type and nucleoside/nucleotide-resistant HIV” (Antimicrob Agents Chemother, 2010):

What follows are compounds tested on Human immunodeficiency virus 1 (assay: Antiviral activity against HIV1 isolate 201 harboring reverse transcriptase M41L/L210W/T215Y mutant gene by phenosense assay relative to wild type). Conditions: not given.
Format: functional
Procedure, shortened: (§1)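 PhenoSense HIV recombinant virus assay: patient-derived HIV-1 with major NRTI resistance mutations tested against increasing drug concentrations to give inhibition curves. EC50 is the concentration giving 50% inhibition. Fold change is the test recombinant EC50 divided by the EC50 of a drug-sensitive wild-type reference virus. Panel of 30 NRTI-resistant isolates plus two wild-type viruses.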

| SMILES | fold change (FC) |
| --- | --- |
| CCCCCCCCCCCCCCCCOCCCOP(=O)(O)CO[C@H](C)Cn1cnc2c(N)ncnc21 [TENOFOVIR EXALIDEX] | 3.5 |

The compounds below were run on Human immunodeficiency virus 1 (assay: Antiviral activity against HIV1 isolate 206 harboring reverse transcriptase D67N/K70R mutant gene by phenosense assay relative to wild type). Conditions: not given.
Format: functional
Procedure, shortened: as §1

| SMILES | fold change (FC) |
| --- | --- |
| CCCCCCCCCCCCCCCCOCCCOP(=O)(O)CO[C@H](C)Cn1cnc2c(N)ncnc21 [TENOFOVIR EXALIDEX] | 3 |

The compounds below were run on Human immunodeficiency virus 1 (assay: Antiviral activity against HIV1 isolate 069 harboring reverse transcriptase D67E/T69SSG/V75M/M184V/L210W/T215Y mutant gene by phenosense assay relative to wild type). Conditions: not given.
Format: functional
Procedure, shortened: (§2)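 Recombinant-virus PhenoSense HIV assay run on a panel of 30 NRTI-resistant HIV-1 mutants and two wild-type viruses. Each virus is tested across increasing drug concentrations to give an inhibition curve and EC50. Fold change is the test recombinant EC50 divided by the EC50 of the drug-sensitive wild-type reference virus.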

| SMILES | fold change (FC) |
| --- | --- |
| CCCCCCCCCCCCCCCCOCCCOP(=O)(O)CO[C@H](C)Cn1cnc2c(N)ncnc21 [TENOFOVIR EXALIDEX] | 6.1 |

Each compound was assayed on Human immunodeficiency virus 1 (assay: Antiviral activity against HIV1 isolate 200 harboring reverse transcriptase M41L/L210W/T215Y mutant gene by phenosense assay). Conditions: Human immunodeficiency virus 1, isolate 200.
Format: functional, organism-based
Procedure, shortened: as §2

| SMILES | EC50 [nM] |
| --- | --- |
| CCCCCCCCCCCCCCCCOCCCOP(=O)(O)CO[C@H](C)Cn1cnc2c(N)ncnc21 [TENOFOVIR EXALIDEX] | 6 |

These compounds were tested on Human immunodeficiency virus 1 (assay: Antiviral activity against HIV1 isolate 066 harboring reverse transcriptase 184V mutant gene by phenosense assay relative to wild type). Conditions: not given.
Format: functional
Procedure, shortened: as §2

| SMILES | fold change (FC) |
| --- | --- |
| CCCCCCCCCCCCCCCCOCCCOP(=O)(O)CO[C@H](C)Cn1cnc2c(N)ncnc21 [TENOFOVIR EXALIDEX] | 0.73 |

The compounds below were run on Human immunodeficiency virus 1 (assay: Antiviral activity against HIV1 isolate 162 harboring reverse transcriptase A62V/V75I/F77L/Y115F/F116Y/Q151M/M184V mutant gene by phenosense assay relative to wild type). Conditions: not given.
Format: functional
Procedure, shortened: as §2

| SMILES | fold change (FC) |
| --- | --- |
| CCCCCCCCCCCCCCCCOCCCOP(=O)(O)CO[C@H](C)Cn1cnc2c(N)ncnc21 [TENOFOVIR EXALIDEX] | 1.6 |

What follows are compounds tested on Human immunodeficiency virus 1 (assay: Antiviral activity against HIV1 isolate 180 harboring reverse transcriptase K65R mutant gene obtained as site-directed mutant of NL4-3 by phenosense assay). Conditions: Human immunodeficiency virus 1, isolate 180.
Format: functional, organism-based
Procedure, shortened: as §2

| SMILES | EC50 [nM] |
| --- | --- |
| CCCCCCCCCCCCCCCCOCCCOP(=O)(O)CO[C@H](C)Cn1cnc2c(N)ncnc21 [TENOFOVIR EXALIDEX] | 4.7 |

Each compound was assayed on Human immunodeficiency virus 1 (assay: Antiviral activity against HIV1 isolate 063 harboring reverse transcriptase M41L/D67N/K70R/M184V/L210W/T215Y/K219E mutant gene by phenosense assay). Conditions: Human immunodeficiency virus 1, isolate 063.
Format: functional, organism-based
Procedure, shortened: as §2

| SMILES | EC50 [nM] |
| --- | --- |
| CCCCCCCCCCCCCCCCOCCCOP(=O)(O)CO[C@H](C)Cn1cnc2c(N)ncnc21 [TENOFOVIR EXALIDEX] | 5.2 |

The compounds below were run on Human immunodeficiency virus 1 (assay: Antiviral activity against HIV1 isolate 185 harboring reverse transcriptase T215Y mutant gene by phenosense assay relative to wild type). Conditions: not given.
Format: functional
Procedure, shortened: as §2

| SMILES | fold change (FC) |
| --- | --- |
| CCCCCCCCCCCCCCCCOCCCOP(=O)(O)CO[C@H](C)Cn1cnc2c(N)ncnc21 [TENOFOVIR EXALIDEX] | 2.7 |

Each compound was assayed on Human immunodeficiency virus 1 (assay: Antiviral activity against HIV1 isolate 194 harboring reverse transcriptase M41L/T215Y/M184V mutant gene by phenosense assay relative to wild type). Conditions: not given.
Format: functional
Procedure, shortened: as §2

| SMILES | fold change (FC) |
| --- | --- |
| CCCCCCCCCCCCCCCCOCCCOP(=O)(O)CO[C@H](C)Cn1cnc2c(N)ncnc21 [TENOFOVIR EXALIDEX] | 1.6 |

What follows are compounds tested on Human immunodeficiency virus 1 (assay: Antiviral activity against HIV1 isolate 174 harboring reverse transcriptase M184V mutant gene obtained as site-directed mutant of NL4-3 by phenosense assay relative to wild type). Conditions: not given.
Format: functional
Procedure, shortened: as §2

| SMILES | fold change (FC) |
| --- | --- |
| CCCCCCCCCCCCCCCCOCCCOP(=O)(O)CO[C@H](C)Cn1cnc2c(N)ncnc21 [TENOFOVIR EXALIDEX] | 0.62 |

These compounds were tested on Human immunodeficiency virus 1 (assay: Antiviral activity against HIV1 isolate 166 harboring reverse transcriptase L74V mutant gene obtained as site-directed mutant of NL4-3 by phenosense assay relative to wild type). Conditions: not given.
Format: functional
Procedure, shortened: as §2

| SMILES | fold change (FC) |
| --- | --- |
| CCCCCCCCCCCCCCCCOCCCOP(=O)(O)CO[C@H](C)Cn1cnc2c(N)ncnc21 [TENOFOVIR EXALIDEX] | 0.8 |

These compounds were tested on Human immunodeficiency virus 1 (assay: Antiviral activity against HIV1 isolate 215 harboring reverse transcriptase D67N/K70E mutant gene by phenosense assay relative to wild type). Conditions: not given.
Format: functional
Procedure, shortened: as §1

| SMILES | fold change (FC) |
| --- | --- |
| CCCCCCCCCCCCCCCCOCCCOP(=O)(O)CO[C@H](C)Cn1cnc2c(N)ncnc21 [TENOFOVIR EXALIDEX] | 1.2 |

The compounds below were run on Human immunodeficiency virus 1 (assay: Antiviral activity against HIV1 isolate 057 expressing wild type reverse transcriptase gene by phenosense assay). Conditions: Human immunodeficiency virus 1, isolate 057.
Format: functional, organism-based
Procedure, shortened: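 In the PhenoSense recombinant virus assay, virus was tested against increasing drug concentrations. EC50 came from the inhibition curve and was compared with a drug-sensitive reference virus.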

| SMILES | EC50 [nM] |
| --- | --- |
| CCCCCCCCCCCCCCCCOCCCOP(=O)(O)CO[C@H](C)Cn1cnc2c(N)ncnc21 [TENOFOVIR EXALIDEX] | 1.6 |

These compounds were tested on Human immunodeficiency virus 1 (assay: Antiviral activity against HIV1 isolate 212 harboring reverse transcriptase L210W/T215Y mutant gene by phenosense assay relative to wild type). Conditions: not given.
Format: functional
Procedure, shortened: as §1

| SMILES | fold change (FC) |
| --- | --- |
| CCCCCCCCCCCCCCCCOCCCOP(=O)(O)CO[C@H](C)Cn1cnc2c(N)ncnc21 [TENOFOVIR EXALIDEX] | 1.5 |

What follows are compounds tested on Human immunodeficiency virus 1 (assay: Antiviral activity against HIV1 isolate 204 harboring reverse transcriptase M41L/L210W/T215Y/M184V mutant gene by phenosense assay relative to wild type). Conditions: not given.
Format: functional
Procedure, shortened: as §1

| SMILES | fold change (FC) |
| --- | --- |
| CCCCCCCCCCCCCCCCOCCCOP(=O)(O)CO[C@H](C)Cn1cnc2c(N)ncnc21 [TENOFOVIR EXALIDEX] | 1.4 |

What follows are compounds tested on Human immunodeficiency virus 1 (assay: Antiviral activity against HIV1 isolate 063 harboring reverse transcriptase M41L/D67N/K70R/M184V/L210W/T215Y/K219E mutant gene by phenosense assay relative to wild type). Conditions: not given.
Format: functional
Procedure, shortened: as §2

| SMILES | fold change (FC) |
| --- | --- |
| CCCCCCCCCCCCCCCCOCCCOP(=O)(O)CO[C@H](C)Cn1cnc2c(N)ncnc21 [TENOFOVIR EXALIDEX] | 2.8 |

What follows are compounds tested on Human immunodeficiency virus 1 (assay: Antiviral activity against HIV1 isolate 211 harboring reverse transcriptase D67N/K70R/T215F/K219E/M184V mutant gene by phenosense assay). Conditions: Human immunodeficiency virus 1, isolate 211.
Format: functional, organism-based
Procedure, shortened: as §1

| SMILES | EC50 [nM] |
| --- | --- |
| CCCCCCCCCCCCCCCCOCCCOP(=O)(O)CO[C@H](C)Cn1cnc2c(N)ncnc21 [TENOFOVIR EXALIDEX] | 1.9 |
